Drawing on ChEMBL document CHEMBL1139574, “Synthesis and biological evaluation of novel bisphosphonates with dual activities on bone in vitro” (2005), this text covers inhibition, Proliferation and Activity for twelve compounds.

Holding throughout (format): functional
Experiment [1] is described as follows: Inhibitory ratio of osteoclast precursor cells at concentration of 10e-7 M by staining with tartrate-resistant acid […]. The method, boiled down:
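Osteoclast precursor cells plated at 5 × 10⁴ cells/well and cultured 8 days with or without bisphosphonate at 10^-7 M. Cells then TRAP-stained, and positive cells with three or more nuclei counted. Inhibitory ratio (%) = (control count − treated count)/control count × 100. Mean ± SE, n = 5.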

The species named for experiment [2] is Rattus norvegicus. Put plainly: Proliferative activity on the of rat calvaria osteoblasts at concentration of 10e-8 M. The procedure, abridged: (§1)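 SD rat calvarial osteoblasts plated at 2 × 10⁴ cells/well and exposed to a range of bisphosphonate concentrations for 72 h. Proliferation read by MTT, absorbance at 492 nm. Proliferative ratio (%) = (treated − control)/control × 100. Mean ± SE, n = 3.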

The species entered for experiment [3] is Rattus norvegicus. Put plainly: Proliferative activity on the of rat calvaria osteoblasts at concentration of 10e-5 M. The method, boiled down: as §1
The species entered for experiment [4] is Rattus norvegicus. In words: Proliferative activity on the of rat calvaria osteoblasts at concentration of 10e-6 M. The method, boiled down: as §1
The species named for experiment [5] is Rattus norvegicus. In words: Proliferative activity on the of rat calvaria osteoblasts at concentration of 10e-7 M. The procedure, abridged:
as §1

Experiment [6] can be described thus: Inhibitory activity of bone gamma-carboxyglutamate (gla) protein (osteocalcin) was determined at concentration of 10e-8 M in cell lysates. The procedure, abridged: (§2)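 Newborn Sprague-Dawley rat calvarial osteoblast-enriched cultures seeded at 5 × 10³ cells/well and treated for 72 h. Osteocalcin measured in cell lysates by radioimmunoassay. Normalized to viable cell number from MTT. Mean ± SE, n = 5.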

Experiment [7] is described as follows: Inhibitory activity of bone gamma-carboxyglutamate (gla) protein (osteocalcin) was determined at concentration of 10e-9 M in cell lysates. The method, boiled down: as §2
Experiment [8] concerns the target T1, Alkaline phosphatase, tissue-nonspecific isozyme (Rattus norvegicus) (UniProt P08289).
T1 sequence (whole entry): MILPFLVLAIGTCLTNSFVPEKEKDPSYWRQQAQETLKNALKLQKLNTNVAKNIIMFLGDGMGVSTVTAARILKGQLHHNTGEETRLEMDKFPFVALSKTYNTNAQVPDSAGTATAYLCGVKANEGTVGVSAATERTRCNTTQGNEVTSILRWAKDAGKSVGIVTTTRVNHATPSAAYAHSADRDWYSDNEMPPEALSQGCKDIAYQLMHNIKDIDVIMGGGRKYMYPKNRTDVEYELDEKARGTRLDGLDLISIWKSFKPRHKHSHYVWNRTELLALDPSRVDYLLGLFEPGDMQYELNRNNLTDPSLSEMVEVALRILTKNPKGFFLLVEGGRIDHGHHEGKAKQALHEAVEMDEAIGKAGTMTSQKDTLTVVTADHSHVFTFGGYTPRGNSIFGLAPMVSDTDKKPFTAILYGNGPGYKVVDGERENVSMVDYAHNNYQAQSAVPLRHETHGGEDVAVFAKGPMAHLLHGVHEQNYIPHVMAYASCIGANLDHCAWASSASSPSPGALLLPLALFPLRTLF
In words: Inhibitory activity of Alkaline phosphatase was determined at concentration of 10e-6 M using p-nitrophenylphosphate as the substrate. The method, boiled down: (§3)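 Primary osteoblast-enriched cells from newborn Sprague-Dawley rat calvaria, cultured in DMEM at 37 °C under 5% CO2. Seeded at 5 × 10³ cells/well and exposed to test agent for 72 h. Alkaline phosphatase activity measured with p-nitrophenylphosphate substrate. Values normalized to viable cell number from the MTT assay. Mean ± SE, n = 5.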

Experiment [9] can be described thus: Inhibitory activity of bone gamma-carboxyglutamate (gla) protein (osteocalcin) was determined at concentration of 10e-7 M in cell lysates. The procedure, abridged: as §2
The target of experiment [10] is T1, Alkaline phosphatase, tissue-nonspecific isozyme (Rattus norvegicus). In words: Inhibitory activity of Alkaline phosphatase was determined at concentration of 10e-9 M using p-nitrophenylphosphate as the substrate. The method, boiled down: as §3
Experiment [11] has the same target. Put plainly: Inhibitory activity of Alkaline phosphatase was determined at concentration of 10e-8 M using p-nitrophenylphosphate as the substrate. The method, boiled down: as §3
Experiment [12] can be described thus: Inhibitory activity of bone gamma-carboxyglutamate (gla) protein (osteocalcin) was determined at concentration of 10e-6 M in cell lysates. The procedure, abridged: as §2
Experiment [13] concerns the target T1, Alkaline phosphatase, tissue-nonspecific isozyme (Rattus norvegicus). In words: Inhibitory activity of Alkaline phosphatase was determined at concentration of 10e-7 M using p-nitrophenylphosphate as the substrate. The procedure, abridged: as §3

SMILES strings stand for the structures.

By inhibition is commonly meant the percentage by which the read-out fell short of the control. `Cc1ccccc1C(=O)NCCCC(O)(P(=O)(O)O)P(=O)(O)O`: the inhibition at 0.1 µM in experiment [1] stood at 30.3%.
Take `COc1cccc(C(=O)NCCC(O)(P(=O)([O-])O)P(=O)([O-])O)c1.[Na+].[Na+]`: the Proliferation in the experiment listed under Rattus norvegicus [2] was 0.6%; in the experiment listed under Rattus norvegicus [3], 8.9%; in the experiment listed under Rattus norvegicus [4], 7.1%; in the experiment listed under Rattus norvegicus [5], -5.5%. Further, the inhibition at 0.1 µM in experiment [1] is 26.9%.
Taken in the same sequence, the figures for `COc1cc([N+](=O)[O-])cc(C(=O)NCCC(O)(P(=O)([O-])O)P(=O)([O-])O)c1OC.[Na+].[Na+]` were -0.8%, 17.7%, -1.5%, 21.4% and 64.4%.
Consider `Cc1ccc(C(=O)NCCC(O)(P(=O)(O)O)P(=O)(O)O)cc1`, for which, in experiment [1], the inhibition at 0.1 µM worked out at 30.4%.
Consider `O=C(NCCC(O)(P(=O)(O)O)P(=O)(O)O)c1ccccc1`, for which the inhibition at 0.1 µM in [1] was determined as 9.5%.
The same measure, in the same setting: in the case of `O=C(NCCCCCC(O)(P(=O)(O)O)P(=O)(O)O)c1cccc(Cl)c1` it was 15.9%; in that of `COc1ccc(C(=O)NCCCCCC(O)(P(=O)(O)O)P(=O)(O)O)cc1`, 39%.
`O=C(NCCC(O)(P(=O)([O-])O)P(=O)([O-])O)c1ccc2c(c1)OCO2.[Na+].[Na+]`: the Proliferation is recorded as -0.2% in the experiment listed under Rattus norvegicus [2], 9.3% in the experiment listed under Rattus norvegicus [3], -8.3% in the experiment listed under Rattus norvegicus [4] and -7.3% in the experiment filed under Rattus norvegicus [5]. In [1], the inhibition at 0.1 µM came out at 60.2%.
As for `Cc1ccccc1C(=O)NCCCCCC(O)(P(=O)(O)O)P(=O)(O)O`, the inhibition at 0.1 µM in [1] came to 9.4%.
`O=C(NCCCC(O)(P(=O)(O)O)P(=O)(O)O)c1ccccc1`: the inhibition at 0.1 µM in experiment [1] was found to be 35.6%.
In the case of `COc1cccc(C(=O)NCCC(O)(P(=O)([O-])O)P(=O)([O-])O)c1OC.[Na+].[Na+]`, the Activity in experiment [6] amounted to 4.73; in experiment [7] it was 4.07; in experiment [8], 3.6; in [9], 8.63; in experiment [10] it was 0.56; in [11] it was 0.75. Moreover, the Activity in [12] came out at 11.7; in experiment [13], 2.15. The Proliferation in the experiment filed under Rattus norvegicus [2] is 26.6%; in the experiment filed under Rattus norvegicus [3], 35.2%; in the experiment filed under Rattus norvegicus [4] it was 47.4%; in the experiment filed under Rattus norvegicus [5], 74.4%. Also, the inhibition at 0.1 µM in [1] is 68.1%.
For the compound `COc1cccc(C(=O)NCCCC(O)(P(=O)([O-])O)P(=O)([O-])O)c1.[Na+].[Na+]`, the Proliferation in the experiment listed under Rattus norvegicus [2] is 3.7%; in the experiment listed under Rattus norvegicus [3] it was 0.7%; in the experiment listed under Rattus norvegicus [4], -5.5%; in the experiment listed under Rattus norvegicus [5], -12.4%. Besides, the inhibition at 0.1 µM in experiment [1] was 34.2%.
